Data set [1] can be described thus: Induction of TNF production in murine splenocytes at 100 ug/mL.
The subject of data set [2] is Splenocyte. In words: Induction of TNF secretion in mouse splenocytes at 30 ug/mL after 4 hrs. It is filed as functional. The essentials:
(§1)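 Primary male mouse splenocytes, RBC-lysed, plated at 3 × 10⁶ cells/well in Alpha-MEM with 10% FCS. Treated with compound for 4 h at 37 °C. Supernatant TNF measured by ELISA, each sample in duplicate, with triplicate wells per condition. Mean ± SEM reported.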

The subject of data set [3] is HECPP. As to the kind of experiment: Activation of NF-kappaB in HECPP cells at 30 ug/mL. It is filed as functional, cell-based. Conditions: Mus musculus. Summed up: (§2)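 HECPP murine endothelial cells (2.5 × 10⁷) exposed to compound for 2 h. Nuclear extracts prepared, and 5 µg nuclear protein incubated with poly(dI/dC) on ice for 10 min. A ³²P-labeled κ-enhancer NF-κB consensus oligonucleotide was then added. Complexes were resolved on a 4% polyacrylamide gel in 0.25× TBE at 150 V for 2 h, then read by autoradiography (EMSA).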

Data set [4] can be described thus: Cytotoxicity against HECPP cells assessed as reduction of cell viability at 300 ug/mL after 24 hrs by MTT assay. Particulars: mouse. It is filed as cell-based. The essentials: (§3)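 HECPP murine endothelial cells in M199 with 10% FCS, 37 °C, 5% CO₂. Seeded at 10⁵ cells/well, incubated overnight, then exposed to compound for 24 h. MTT added for 2 h and formazan dissolved in 0.04 N HCl/isopropanol. Absorbance read at 550 nm with 630 nm reference, expressed as percent of metabolically active cells.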
In general terms: Tetrazolium dyes change colour on reduction, which living cells bring about.

The test system of data set [5] is MC-38 (Mus musculus). As to the kind of experiment: Induction of hemorrhagic necrosis in colon 38 tumor bearing C57B1/6 mouse at 190 mg/kg, ip after 24 hrs relative to control. Conditions: route intraperitoneal.
The subject of data set [6] is MC-38 (Mus musculus). As to the kind of experiment: Induction of hemorrhagic necrosis in colon 38 tumor bearing C57B1/6 mouse at 25 mg/kg, ip after 24 hrs relative to control. Particulars: route intraperitoneal.
Data set [7] relates to HECPP. As to the kind of experiment: Activation of NF-kappaB in HECPP cells at 10 ug/mL. It is filed as functional, cell-based. Conditions: Mus musculus. The essentials:
as §2

The test system of data set [8] is Splenocyte. As to the kind of experiment: Induction of TNF secretion in mouse splenocytes at 10 ug/mL after 4 hrs. It counts as functional. The essentials:
as §1

Data set [9] concerns MC-38 (Mus musculus). In words: Induction of hemorrhagic necrosis in colon 38 tumor bearing C57B1/6 mouse at 200 mg/kg, ip after 24 hrs relative to control. Particulars: route intraperitoneal.
Data set [10] can be described thus: Cytotoxicity against HECPP cells assessed as reduction of cell viability at 600 ug/mL after 24 hrs by MTT assay. It is filed as cell-based. Particulars: mouse. The essentials: as §3
In data set [11] the test system is HECPP. In words: Activation of NF-kappaB in HECPP cells at 1000 ug/mL. Conditions: Mus musculus. It counts as functional, cell-based. The essentials:
as §2

The test system of data set [12] is Splenocyte. In words: Induction of TNF secretion in mouse splenocytes at 100 ug/mL after 4 hrs. It is filed as functional. Summed up:
as §1

Data set [13] deals with HECPP. In words: Activation of NF-kappaB in HECPP cells at 300 ug/mL. Particulars: Mus musculus. It counts as functional, cell-based. Summed up: as §2

Molecules are shown by their SMILES. The source made the active and inactive calls. The rule behind the calls is not given here. Some results are limits rather than exact numbers.

TNF production and Activity data for three compounds are collected here from ChEMBL document CHEMBL1146240 (J Med Chem, 2007).

`Cc1ccc2c(=O)c3cccc(CC(=O)O)c3oc2c1N=[N+]=[N-]` yielded a TNF production in [1] of less than 50 pg/mL. In addition, the results for the Activity (in the data set with Splenocyte [2]; in [4]; with MC-38 (Mus musculus) [5]) were less than 50 pg/mL, 50% and more than 95%, respectively. For the same compound, in the data set with HECPP [3], the result was Active.

Turning to `Cc1ccc2c(=O)c3cccc(CC(=O)O)c3oc2c1C` [VADIMEZAN], the Activity is more than 95% in the data set on MC-38 (Mus musculus) [6] and 180 pg/mL with Splenocyte [8]. Besides, in the data set with HECPP [7], the result was Active.

Turning to `[N-]=[N+]=Nc1cccc2c(=O)c3cccc(CC(=O)O)c3oc12`, the Activity was more than 95% in the data set with MC-38 (Mus musculus) [9], 50% in data set [10] and 110 pg/mL in the data set on Splenocyte [12]. In addition, the outcome in the data set with HECPP [11] and in the data set on HECPP [13] was Active.
